# Only some compounds are listed: those with a hit (about 2.3% of all), similar ones and a draw of the others.
# TRPC4 act: activators of mouse TRPC4 channel, primary screen, Fluo4 calcium, HEK293 TRPC4beta/mu-opioid cells. Fluo4 calcium fluorescence; active compounds read high. AID 2237, 2010. 310,000 compounds, 0.49% hits. Short transient receptor potential channel 4 (Mus musculus), Q9QUQ5. B-score at 10 µM;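 active = B-score above 5 SD of library B-scores, and initial fluorescence ratio not above library mean plus 5 SD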;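 also: positive B-score marks a calcium rise read as TRPC4 activation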
# Target sequence (Q9QUQ5 whole entry, looked up): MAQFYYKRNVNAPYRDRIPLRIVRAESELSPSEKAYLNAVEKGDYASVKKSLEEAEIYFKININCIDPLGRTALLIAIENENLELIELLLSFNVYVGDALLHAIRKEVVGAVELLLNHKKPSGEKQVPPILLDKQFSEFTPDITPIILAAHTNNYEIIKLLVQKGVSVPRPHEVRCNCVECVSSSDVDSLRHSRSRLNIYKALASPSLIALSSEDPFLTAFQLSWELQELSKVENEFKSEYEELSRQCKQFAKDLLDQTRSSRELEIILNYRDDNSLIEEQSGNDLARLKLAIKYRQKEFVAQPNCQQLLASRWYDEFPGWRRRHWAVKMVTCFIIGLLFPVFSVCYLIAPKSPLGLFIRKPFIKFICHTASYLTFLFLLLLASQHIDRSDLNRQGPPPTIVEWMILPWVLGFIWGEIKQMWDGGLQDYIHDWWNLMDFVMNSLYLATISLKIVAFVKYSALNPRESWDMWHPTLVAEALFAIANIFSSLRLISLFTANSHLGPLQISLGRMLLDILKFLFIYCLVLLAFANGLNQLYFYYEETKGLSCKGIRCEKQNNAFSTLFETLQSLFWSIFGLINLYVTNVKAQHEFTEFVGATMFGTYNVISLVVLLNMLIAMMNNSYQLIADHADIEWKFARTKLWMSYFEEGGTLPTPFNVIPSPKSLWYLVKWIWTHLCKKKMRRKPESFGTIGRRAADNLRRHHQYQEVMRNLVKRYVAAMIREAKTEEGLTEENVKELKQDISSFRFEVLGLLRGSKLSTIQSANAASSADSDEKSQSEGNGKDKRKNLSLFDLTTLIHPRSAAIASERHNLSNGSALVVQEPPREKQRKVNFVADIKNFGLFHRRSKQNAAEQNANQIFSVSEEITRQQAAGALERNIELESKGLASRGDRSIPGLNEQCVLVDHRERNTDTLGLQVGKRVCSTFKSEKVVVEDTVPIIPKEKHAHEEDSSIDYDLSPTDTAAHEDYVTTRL
#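 Material: TRPC4beta and mu-opioid receptor HEK293 stable cells | Incubation: 45 min room-temperature Fluo4 loading, 110 s read | Detection: Kinetic Fluo4 calcium fluorescence | Measure: Integrated baseline-normalised fluorescence ratio, converted to per-well B score | Benchmarks: Low control buffer alone, high control maximal DAMGO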
# TRPC4 PAM: positive allosteric modulators of TRPC4, primary screen, cell-based, mouse TRPC4beta, HEK293 mu-opioid, Fluo-4 calcium; Short transient receptor potential channel 4 (Mus musculus), Q9QUQ5; DAMGO EC20, Fluo-4 Ca2+ flux; active compounds read high; B-score at 10 µM; 310,000 compounds, 0.42% hits;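 active = B-score of calcium response area above 5 SD of library B-scores, with initial fluorescence ratio within 5 SD of library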
# TRPC4 inh: inhibitors of mouse TRPC4 channel, primary screen, Fluo4 calcium, HEK293 TRPC4beta/mu-opioid cells; DAMGO-evoked Fluo4 calcium flux; active compounds read low; B-score at 10 µM; 300,000 compounds, 0.39% hits; AID 2247, 2010;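 active = B-score over 3 SD under the library average, no early fluorescence shift, positive overall ratio signal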
#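 Assay system: HEK293 cells with stable TRPC4beta plus mu-opioid receptor expression; Probe or stimulus: DAMGO in two steps, submaximal then maximal; Dosing: single-point compound dosing; Measured by: Fluo4 calcium-dye fluorescence, kinetic read; Read-out basis: B score from integrated Fluo4 fluorescence ratio.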
# TRPC6 activator: mouse TRPC6 channel activators, primary screen, cell-based, HEK293, membrane potential dye; HEK293-TRPC6 membrane potential dye fluorescence; active compounds read high; B-score at 10 µM; 310,000 compounds, 0.13% hits; AID 2550, 2010;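 active = B-score of the integrated fluorescence ratio above library mean plus 3 SD, and starting fluorescence ratio within library mean plus 5 SD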;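 also: higher score means more depolarization so channel activation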
# TRPC6 inhibitor: mouse TRPC6 channel inhibitors, primary screen, cell-based, HEK293, membrane potential dye | Short transient receptor potential channel 6 (Mus musculus), Q61143 | ACh-evoked depolarization; active compounds read low | B-score at 10 µM | 310,000 compounds, 1.1% hits | AID 2553, 2010;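 active = B-score under library mean minus 3 SD, initial fluorescence not abnormally high, positive integrated signal ratio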;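 also: B-score derived from integrated fluorescence ratio over the kinetic read; more negative B-score means stronger inhibition of depolarization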
# TRPC4 sel inh 2: second selectivity test of TRPC6 inhibitors: effect on mouse TRPC4 | shares compounds with TRPC6 inhibitor | HEK293 TRPC4/MOR, membrane potential dye fluorescence; channel activated by saturating DAMGO dose | inhibition, % at 10 µM | 920 compounds, 42% hits;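 active = compounds whose fluorescence signal differed from control wells by over 3 SD, either direction, in both duplicate plates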
# TRPC4 spec: mouse TRPC4 modulation by TRPC6 hits, confirmation, selectivity assay for TRPC6 inhibitor project, cell-based, HEK293 TRPC4/mu-opioid, membrane potential dye; activity change, negative = inhibition, % at 10 µM; AID 2777, 2010; membrane potential fluorescence; 920 compounds, 61% hits; shares compounds with TRPC6 inhibitor;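 active = rise or fall in signal beyond 3 SD of buffer-only wells in both replicate plates, either sign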;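 also: integrated kinetic ratio of fluorescence range over baseline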
# HEK293 MPD ctr 2-1: nonspecific membrane potential effects, parental HEK293, confirmation, counter-screen for TRPC6 inhibitor project, cell-based, second counter screen. signal change vs control, % at 10 µM. parental HEK293 membrane potential dye fluorescence; maximal acetylcholine challenge after compound addition. 920 compounds, 31% hits. shares compounds with TRPC6 inhibitor;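 active = membrane potential signal moving either way by over 3 SD of the maximum-effect control, in both duplicate plates, meaning non-specific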
# HEK293 MPD ctr-1: membrane potential modulation in parental HEK293, confirmation, counter-screen for TRPC6 inhibitor project, cell-based | shares compounds with TRPC6 inhibitor | parental HEK293 membrane potential dye fluorescence | membrane potential signal change, % at 10 µM | 920 compounds, 60% hits | AID 2780, 2010;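 active = membrane potential signal shifting up or down by more than 3 SD of buffer-only wells, on both duplicate plates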
# HEK293 MPD ctr-2: parental HEK293 membrane potential modulation, confirmation, counter-screen for TRPC6 modulator project, cell-based; shares compounds with TRPC6 inhibitor; AID 488924, 2010; membrane potential signal change, % at 10 µM; 2,400 compounds, 51% hits; membrane potential dye fluorescence;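 active = membrane potential signal moves up or down beyond 5 SD from buffer-only wells, on both duplicate plates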
# HEK293 MPD ctr 2-2: parental HEK293 nonspecific activity of TRPC6 modulators, second screen. membrane potential dye fluorescence; after compound, maximal acetylcholine stimulation. AID 488926. inhibition, % at 10 µM. 2,400 compounds, 14% hits. shares compounds with TRPC6 inhibitor;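 active = membrane potential signal drops by more than 5 SD from the mean control signal, in both duplicate plates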
# TRPC4/MOR mod: TRPC4 modulation by TRPC6 hit compounds, confirmation, selectivity assay for TRPC6 modulator project, cell-based, HEK293 TRPC4/mu-opioid, membrane potential dye, mouse | AID 488927, 2010 | 2,400 compounds, 69% hits | percent change from control (negative = decrease, positive = increase), % at 10 µM | shares compounds with TRPC6 inhibitor | membrane potential fluorescence;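 active = membrane potential signal moved up or down beyond 5 SD of buffer control wells, in both duplicate plates, actives on both sides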
# TRPC4/MOR inh 2: second selectivity test of TRPC6 modulators against mouse TRPC4; shares compounds with TRPC6 inhibitor; HEK293 TRPC4/mu-opioid, membrane potential dye fluorescence; stimulated with maximal-effect DAMGO; inhibition, % at 10 µM; 2,400 compounds, 55% hits; AID 488928;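 active = drop in membrane potential signal beyond 5 SD of the control wells in both duplicate plates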;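 also: TRPC4 counter screen for TRPC6 hits run under conditions tuned for TRPC6 not TRPC4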
# TRPC6 block conf: mouse TRPC6 channel inhibitors, confirmation, HEK293 cells, membrane potential dye, duplicate; shares compounds with TRPC6 inhibitor; AID 488960, 2010; ACh-evoked depolarization; inhibition, % at 10 µM; 3,300 compounds, 43% hits;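 active = fluorescence ratio falls more than 5 SD below the full-stimulation control mean, in both duplicate runs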;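 also: integrated fluorescence ratio of peak minus minimum over baseline after agonist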
# TRPC6 act confirm: mouse TRPC6 channel activators, confirmation, HEK293 cells, membrane potential dye, duplicate. shares compounds with TRPC6 inhibitor. HEK293-TRPC6 membrane potential dye fluorescence, FDSS. activation, % at 10 µM. 2,800 compounds, 11% hits. AID 488961, 2010;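 active = ratio signal rise beyond 5 SD above unstimulated control wells' mean, seen in both duplicate runs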
# A number is an active result; n = inactive; x = not tested or not shown.
SMILES,TRPC4 act,TRPC4 PAM,TRPC4 inh,TRPC6 activator,TRPC6 inhibitor,HEK293 MPD ctr-2,HEK293 MPD ctr 2-2,TRPC4/MOR mod,TRPC4/MOR inh 2,TRPC6 block conf,TRPC6 act confirm,others
COC(=O)C1=C(N)Oc2cc(C)oc(=O)c2C12C(=O)Nc1ccccc12 (centres undefined),n,n,n,n,n,x,x,x,x,x,x,
COP(=S)(OC)c1c(C)nn(CCC#N)c1NC(=O)c1ccc(Cl)cc1,n,n,n,n,n,x,x,x,x,x,x,
CCC1CCCCN1CC(=O)c1ccc(OC(F)F)cc1 (centres undefined),n,n,n,n,n,x,x,x,x,x,x,
COc1ccc(C(=O)C2CCCN(Cc3cccc(C)n3)C2)c(OC)c1 (centres undefined),n,n,n,n,-6.4,n,n,9.5%,n,n,x,
CCc1ccccc1NC(=O)N1C[C@H]2C[C@@H](C1)c1cccc(=O)n1C2,n,n,n,n,n,x,x,x,x,x,x,
Cc1ccc2c(c1)[C@@H]1CN(C)CC[C@@H]1N2C(=O)Nc1cccc(C(F)(F)F)c1,n,n,n,n,-5.9,n,n,-14%,47%,n,n,
CCc1cc2c(N3CCN(C)CC3)ncnc2s1,n,n,n,n,n,x,x,x,x,x,x,
OCCNc1c2c(nc3ccccc13)CCCC2,n,n,n,n,-6.7,x,x,x,x,n,n,TRPC4 sel inh 2=n;TRPC4 spec=-23%;HEK293 MPD ctr 2-1=n;HEK293 MPD ctr-1=-362%
C/C=C1/CC(C)C(C)(O)C(=O)OCC2CCN3CCC(OC1=O)C23 (centres undefined),n,n,n,n,-6.2,n,81%,18%,n,78%,n,
